Measurements taken from publication PMC10099993 (Clinical Pharmacology in Drug Development, 2022).
Several values for one entry are separate records, joined by “and”; a condition that tells them apart may be missing. Equal entries are not always repeated. Where two headings read alike, the source gives them in different places.

What was measured:
[1] = format: in vivo, human; conditions: for half-life / Cmax: human, plasma; for half-life: oral; for Cmax: po; for dose-normalized AUCinf, geometric LS mean / dose-normalized AUClast, geometric LS mean / dose-normalized Cmax, geometric LS mean: ANOVA
How it was run: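 Healthy adults of both sexes, 18–60 y, BMI 18–30 kg/m2. Randomized three-period crossover (sequences ABC/BCA/CAB), with a single fasted oral dose and 240 mL water on day 1 of each period and a 10-day washout. Plasma sampled 0.5–144 h postdose and analysed by validated LC-MS/MS. Noncompartmental PK. Mixed-effects ANOVA on dose-normalized ln Cmax/AUC versus the 400 mg reference. Power model: 90% CI of slope against the 80–120% interval.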

CYP2C9 = conditions: previous pharmacokinetic analyses ref 4; cited from earlier work
[2] = Mass balance study, single oral dose of [14C]-pexidartinib 400 mg; format: in vivo, human; conditions: for Percent of Radioactive Dose, feces: pooled feces
How it was run: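 Eight healthy men, 19–55 y, BMI 19–32 kg/m2. Single oral 400 mg (150 μCi) 14C suspension with ~50 mL water after ≥8 h fast, fasting ≥4 h after dosing. Confined ≥168 h; urine and feces collected up to 240 h. Total radioactivity by scintillation counting. Parent in plasma by validated LC-MS/MS. Radio-LC-MS profiling of metabolites. Noncompartmental PK.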

rCYP3A5 = rCYP3A5 (Homo sapiens, UniProt P20815); assay: In vitro metabolic enzyme identification, recombinant human CYP incubation; format: in vitro ADME; conditions: 1 μM pexidartinib, NADPH, 37°C, 30 minutes
How it was run: (§1)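 1 μM test compound incubated with a panel of recombinant human CYPs (1A2, 2B6, 2C8, 2C9, 2C19, 2D6, 3A4, 3A5) plus NADPH at 37°C for 30 minutes. Parent loss measured by LC-MS/MS.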

rCYP3A4 = rCYP3A4 (Homo sapiens, UniProt P08684); assay: as above; format: in vitro ADME; conditions: 1 μM pexidartinib, NADPH, 37°C, 30 minutes
How it was run: as §1

[3] = following oral administration; background statement, no reference given; cited from earlier work
cytochrome P450 (CYP) 3A = conditions: previous pharmacokinetic analyses ref 4; cited from earlier work
[4] = across all three dose levels, 90%CI
[5] = dose-proportionality study, 18 subjects
[6] = pexidartinib 200 mg vs 400 mg (400 mg reference)
[7] = pexidartinib 400 mg vs 600 mg (400 mg reference)
[8] = male, human, plasma, po, 400 mg
[9] = single oral [14C]-pexidartinib 400 mg
[10] = single oral [14C]-pexidartinib 400 mg, N = 8, median (range)

rCYP3A5, sequence (P20815 whole entry): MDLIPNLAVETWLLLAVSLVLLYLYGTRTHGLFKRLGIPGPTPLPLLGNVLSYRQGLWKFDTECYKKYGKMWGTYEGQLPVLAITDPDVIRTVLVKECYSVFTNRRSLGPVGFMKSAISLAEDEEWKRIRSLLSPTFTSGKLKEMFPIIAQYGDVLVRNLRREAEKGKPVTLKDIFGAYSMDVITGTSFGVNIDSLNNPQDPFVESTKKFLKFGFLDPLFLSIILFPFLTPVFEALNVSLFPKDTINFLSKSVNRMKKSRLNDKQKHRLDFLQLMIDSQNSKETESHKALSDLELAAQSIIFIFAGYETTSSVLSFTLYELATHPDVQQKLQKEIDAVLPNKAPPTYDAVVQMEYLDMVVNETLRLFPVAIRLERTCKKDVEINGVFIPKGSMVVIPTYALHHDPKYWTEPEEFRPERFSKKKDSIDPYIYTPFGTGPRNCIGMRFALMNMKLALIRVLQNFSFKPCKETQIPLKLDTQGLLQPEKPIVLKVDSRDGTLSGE
rCYP3A4, sequence (P08684 whole entry): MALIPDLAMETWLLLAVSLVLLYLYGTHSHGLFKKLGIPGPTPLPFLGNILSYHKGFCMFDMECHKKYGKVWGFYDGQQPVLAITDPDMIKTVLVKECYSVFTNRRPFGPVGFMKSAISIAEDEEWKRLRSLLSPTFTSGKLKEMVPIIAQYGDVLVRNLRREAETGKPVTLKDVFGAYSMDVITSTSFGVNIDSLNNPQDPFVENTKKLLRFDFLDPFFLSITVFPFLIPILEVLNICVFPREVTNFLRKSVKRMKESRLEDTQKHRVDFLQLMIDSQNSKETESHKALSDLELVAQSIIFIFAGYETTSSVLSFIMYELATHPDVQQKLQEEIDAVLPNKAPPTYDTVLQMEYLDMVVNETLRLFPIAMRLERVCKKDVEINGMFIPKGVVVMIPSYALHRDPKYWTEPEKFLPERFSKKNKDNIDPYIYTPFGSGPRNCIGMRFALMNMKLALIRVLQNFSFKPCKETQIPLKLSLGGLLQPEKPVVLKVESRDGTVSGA

For `FC(F)(F)c1ccc(CNc2ccc(Cc3c[nH]c4ncc(Cl)cc34)cn2)cn1` [Pexidartinib], which “dose proportionality by power model” value ([1]; 200-600 mg, 90%CIs overlapped the 0.80-1.20 acceptance interval) is on record?
The value was “inconclusive”.

What about the “slope estimate for AUClast versus dose (power model)” value [1, 4] of the same molecule?
Its value is 0.85 (90%CI 0.77, 0.92).

And the “slope estimate for Cmax versus dose (power model)” value [1, 4]?
Its value is 0.83 (90%CI 0.74, 0.91) and 0.83 (90%CI, 0.74, 0.91).

What about the “severity of TEAEs” value ([1]; all TEAEs, dose-proportionality study) of the same molecule?
The value was “grade 1”.

And the “TEAE leading to death, serious adverse event, or discontinuation” value [1, 5]?
Its value is “No subject”.

And the “subjects who experienced TEAEs” value [1, 5]?
Its value is “four”.

And the half-life [1]?
Its half-life is 24.8 to 26.7 h.

And the half-life ([1]; 600 mg)?
The half-life was 24.8 h.

What about the Cmax ([1]; 200 mg) of the same molecule?
Its Cmax is 2490 ng/mL.

And the Cmax ([1]; 400 mg)?
The Cmax was 4660 ng/mL.

And the Cmax ([1]; 600 mg)?
Its Cmax is 6030 ng/mL.

What about the “dose-normalized AUCinf, geometric LS mean ratio (90%CI)” value [1, 6] of the same molecule?
The value was 101.3 (93.5, 109.7) %.

And the “dose-normalized AUClast, geometric LS mean ratio (90%CI)” value [1, 6]?
Its value is 101.3 (93.5, 109.8) %.

And the “dose-normalized Cmax, geometric LS mean ratio (90%CI)” value [1, 6]?
The value was 105.9 (96.8, 115.8) %.

And the “dose-normalized AUCinf, geometric LS mean” value ([1]; pexidartinib 200 mg, n = 18)?
Its value is 209.4 ng·h/mL/mg.

And the “dose-normalized AUClast, geometric LS mean” value ([1]; pexidartinib 200 mg, n = 18)?
Its value is 204.1 ng·h/mL/mg.

And the “dose-normalized Cmax, geometric LS mean” value ([1]; pexidartinib 200 mg, n = 18)?
The value was 11.7 ng/mL • mg.

And the “t1/2, pexidartinib in plasma” value ([1]; pexidartinib 200 mg, n = 18, mean (SD))?
The value was 25.5 (5.2) h.

What about the “dose-normalized AUCinf, geometric LS mean ratio (90%CI)” value [1, 7] of the same molecule?
The value was 83.7 (77.3, 90.7) %.

What about the “dose-normalized AUClast, geometric LS mean ratio (90%CI)” value [1, 7] of the same molecule?
Its value is 84.1 (77.6, 91.2) %.

And the “dose-normalized Cmax, geometric LS mean ratio (90%CI)” value [1, 7]?
Its value is 86.3 (79.0, 94.4) %.

And the “dose-normalized AUCinf, geometric LS mean” value ([1]; pexidartinib 400 mg, n = 18)?
The value was 206.8 ng·h/mL/mg.

What about the “dose-normalized AUClast, geometric LS mean” value ([1]; pexidartinib 400 mg, n = 18) of the same molecule?
The value was 201.4 ng·h/mL/mg.

What about the “dose-normalized Cmax, geometric LS mean” value ([1]; pexidartinib 400 mg, n = 18) of the same molecule?
Its value is 11.0 ng/mL • mg.

What about the “dose-normalized AUCinf, geometric LS mean” value ([1]; pexidartinib 600 mg, n = 18) of the same molecule?
The value was 173.2 ng·h/mL/mg.

What about the “dose-normalized AUClast, geometric LS mean” value ([1]; pexidartinib 600 mg, n = 18) of the same molecule?
The value was 169.4 ng·h/mL/mg.

And the “dose-normalized Cmax, geometric LS mean” value ([1]; pexidartinib 600 mg, n = 18)?
Its value is 9.5 ng/mL • mg.

And the “effect on CYP2C9” value (CYP2C9)?
Its value is “weak inhibitor”.

What about the “time of peak pexidartinib and total radioactivity” value ([2]; after the oral dose, pexidartinib and total radioactivity together) of the same molecule?
Its value is 1.75 to 2.0 h.

And the “severity of TEAEs” value ([2]; all events, mass balance study)?
Its value is “mild (grade 1)”.

What about the oral bioavailability ([2]; inferred from 44% of dose excreted unchanged in feces) of the same molecule?
Its oral bioavailability is “moderate”.

What about the Cmax [2, 8] of the same molecule?
The Cmax was 2920 ng/mL.

And the Tmax [2, 8]?
The Tmax was 1.75 h.

And the half-life [2, 8]?
Its half-life is 28.7 h.

What about the AUC(0-t) ([2]; male, human, plasma, po, 400 mg, AUClast, pexidartinib in plasma, single oral [14C]-pexidartinib 400 mg, N = 8, mean (CV%)) of the same molecule?
The AUC(0-t) was 60400 ng·h/mL.

What about the “TEAE deemed by the investigator to be related to pexidartinib treatment” value ([2]; mass balance study) of the same molecule?
Its value is “Diarrhea”.

And the “TEAE leading to death, serious adverse event, or discontinuation” value ([2]; mass balance study, 8 subjects)?
Its value is “No subject”.

What about the “number of TEAEs” value ([2]; mass balance study, 8 subjects) of the same molecule?
Its value is “four”.

What about the “administered radioactivity recovered in the feces” value ([2]; over 240 hours, single oral [14C]-pexidartinib 400 mg) of the same molecule?
Its value is 64.8%.

What about the “administered radioactivity recovered in the urine” value ([2]; over 240 hours, single oral [14C]-pexidartinib 400 mg, listed as [^14C]‐pexidartinib) of the same molecule?
The value was 27.4%.

What about the “administered radioactivity recovered in the urine” value ([2]; over 240 hours, single oral [14C]-pexidartinib 400 mg, listed as pexidartinib) of the same molecule?
Its value is greater than 20%.

And the “share of total radioactivity in the plasma” value ([2]; plasma, single oral [14C]-pexidartinib 400 mg)?
Its value is 34.9%.

And the “Percent of Radioactive Dose, feces” value [2, 9]?
The value was 44%.

And the “Percent of Radioactive Dose, feces” value ([2]; single oral [14C]-pexidartinib 400 mg, listed as pexidartinib)?
Its value is 44.0%.

What about the “Percent of Radioactive Dose, urine” value ([2]; pooled urine, single oral [14C]-pexidartinib 400 mg) of the same molecule?
The value was “no detectable”.

What about the “AUC0-24 of total plasma radioactivity relative to plasma pexidartinib” value [2, 9] of the same molecule?
Its value is “approximately 2 fold”.

What about the “AUClast of total radioactivity in plasma relative to pexidartinib in plasma” value [2, 9] of the same molecule?
The value was 3 fold.

And the “Cmax of total plasma radioactivity relative to plasma pexidartinib” value [2, 9]?
Its value is “approximately 2 fold”.

What about the “Tmax, total radioactivity in plasma” value [2, 10] of the same molecule?
Its value is 2.0 (1.5, 3.0) h.

And the “Tmax, total radioactivity in whole blood” value [2, 10]?
The value was 2.0 (1.5, 3.0) h.

And the substrate loss (rCYP3A5)?
Its substrate loss is 100 % loss.

And the substrate loss (rCYP3A4)?
Its substrate loss is 100 % loss.

And the “time of maximum plasma concentrations” value [3]?
The value was “approximately 2.5 hours”.

What about the “effect on CYP3A” value (cytochrome P450 (CYP) 3A) of the same molecule?
The value was “moderate inducer”.
